Test results reported in paper PMC7993281 (Clinical and Translational Science, 2020).

Legend:
[1] = test system: globotriaosylceramide (Gb3) plasma concentration; assay: MAD study pharmacodynamics: plasma Gb3; assay type: in vivo, human; conditions: after last dose
[2] = test system: glucosylceramide (GlcCer) plasma concentration; assay: MAD study pharmacodynamics: plasma GlcCer; assay type: in vivo, human
How it was run: (§1)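 Healthy men and women (1:1), 8 active and 2 placebo per cohort. Oral 30, 100, 300 or 1,000 mg b.i.d. for 7 days. Morning dose after a 10-hour fast, evening dose 2 hours after dinner. Plasma sampled on Days 1, 2, 4 and 7 and at 24, 48 and 72 h after the last dose. Validated LC-MS/MS. Percent change from Day 1 predose.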

[3] = test system: non‐lysosomal glucosylceramidase (GBA2) vs glucosylceramide synthase (GCS); assay: Relative inhibitory potency on GBA2 versus GCS; assay type: biochemical
[4] = MAD study tolerability/safety; assay type: in vivo, human
How it was run: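 Healthy men and women aged 18–55 years, BMI 18–30 kg/m2, 8 active and 2 placebo per cohort. Oral 30–1,000 mg b.i.d. for 7 days with staggered dosing. Subjects were confined until 72 h after the last dose, with follow-up at 29–34 days. AEs, vital signs, ECG, physical examination and clinical laboratory tests were recorded and summarised descriptively.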

[5] = test system: lactosylceramide (LacCer) plasma concentration; assay: MAD study pharmacodynamics: plasma LacCer; assay type: in vivo, human; conditions: 72 hours after the last dose
How it was run: as §1

[6] = Multiple-ascending dose; assay type: in vivo, human; conditions: for AI, accumulation index / UPE, percentage of dose excreted unchanged in urine: geometric mean (95% CI)
How it was run: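 Oral 30, 100, 300 or 1,000 mg b.i.d. for 7 days in healthy men and women, n = 8 active per dose. Plasma sampled for 12 h on Day 1, at trough on Days 2–6, and up to 72 h after the last dose. Urine collected predose Day 1 and 0–12 h on Day 7. Validated LC-MS/MS. Noncompartmental analysis gave AUCτ, accumulation index and CLR.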

[7] = MAD 300 mg b.i.d. for 7 days (n = 8)

Structure (SMILES): CCCCCN1C[C@H](O)[C@@H](O)[C@H](O)[C@@H]1CO [sinbaglustat, (2S,3R,4R,5S)‐2‐(hydroxymethyl)‐1‐pentylpiperidine‐3,4,5‐triol]
- Gb3 mean percentage change from baseline after treatment stop [1]: remained stable for 3 days after treatment stop
- GlcCer during the treatment period ([2]; 30 mg b.i.d.): remained at baseline
- GlcCer increase from baseline concentration ([2]; 30 mg b.i.d., 72 hours after the last dose): 32%
- GlcCer percentage change from baseline ([2]; 100 mg b.i.d., 48 hours after the last dose): –7%
- GlcCer percentage change from baseline ([2]; 300 mg b.i.d., 72 hours after the last dose): –1%
- GlcCer percentage change from baseline ([2]; 1,000 mg b.i.d., 72 hours after the last dose): –19%
- reduction in GlcCer ([2]; highest tested dose (1,000 mg b.i.d.), repeated treatment): 72%
- potency in inhibiting GBA2 relative to GCS [3]: 50 fold
- Dizziness (subjects) ([4]; MAD 30 mg b.i.d. (n = 8)): 4
- Headache (subjects) ([4]; MAD 30 mg b.i.d. (n = 8)): 2
- Muscle twitching (subjects) ([4]; MAD 30 mg b.i.d. (n = 8)): 1
- Pain in extremity (subjects) ([4]; MAD 30 mg b.i.d. (n = 8)): 1
- Viral upper respiratory tract (subjects) ([4]; MAD 30 mg b.i.d. (n = 8)): 1
- Total number of AEs ([4]; MAD 30 mg b.i.d. for 7 days (n = 8)): 13
- Dizziness (subjects) ([4]; MAD 100 mg b.i.d. (n = 8)): 2
- Fatigue (subjects) ([4]; MAD 100 mg b.i.d. (n = 8)): 1
- Total number of AEs ([4]; MAD 100 mg b.i.d. for 7 days (n = 8)): 8
- Dizziness (subjects) ([4]; MAD 300 mg b.i.d. (n = 8)): 1
- Headache (subjects) ([4]; MAD 300 mg b.i.d. (n = 8)): 2
- Nausea (subjects) ([4]; MAD 300 mg b.i.d. (n = 8)): 1
- Rash (subjects) ([4]; MAD 300 mg b.i.d. (n = 8)): 1
- Number of subjects with at least 1 AE [4, 7]: 4
- Total number of AEs [4, 7]: 8
- Constipation (subjects) ([4]; MAD 1,000 mg b.i.d. (n = 8)): 1
- Decreased appetite (subjects) ([4]; MAD 1,000 mg b.i.d. (n = 8)): 3
- Diarrhea (subjects) ([4]; MAD 1,000 mg b.i.d. (n = 8)): 2
- Dizziness (subjects) ([4]; MAD 1,000 mg b.i.d. (n = 8)): 3
- Fatigue (subjects) ([4]; MAD 1,000 mg b.i.d. (n = 8)): 2
- Headache (subjects) ([4]; MAD 1,000 mg b.i.d. (n = 8)): 4
- Muscle twitching (subjects) ([4]; MAD 1,000 mg b.i.d. (n = 8)): 1
- Nausea (subjects) ([4]; MAD 1,000 mg b.i.d. (n = 8)): 3
- Palpitations (subjects) ([4]; MAD 1,000 mg b.i.d. (n = 8)): 1
- Vomiting (subjects) ([4]; MAD 1,000 mg b.i.d. (n = 8)): 2
- female subjects reporting headache (of 4) ([4]; MAD 1,000 mg b.i.d., female subjects): 4
- subjects reporting AEs (of 32 treated) ([4]; MAD, all doses): 19
- subjects reporting dizziness (of 32) ([4]; MAD, all doses): 10
- subjects reporting headache (of 32) ([4]; MAD, all doses): 8
- subjects reporting AEs ([4]; MAD, all doses, 32 subjects): 59%
- total AEs reported ([4]; MAD, all doses, 32 subjects): 66
- LacCer percentage change from baseline ([5]; 30 mg b.i.d.): –8%
- LacCer percentage change from baseline ([5]; 1,000 mg b.i.d.): –33%
- AI, accumulation index ([6]; Day 7, 30 mg b.i.d.): 1.085 (0.993, 1.185)
- UPE, percentage of dose excreted unchanged in urine ([6]; Day 7, 30 mg b.i.d.): 55.12 (52.08, 58.34) %
- AI, accumulation index ([6]; Day 7, 100 mg b.i.d.): 1.037 (0.930, 1.156)
- UPE, percentage of dose excreted unchanged in urine ([6]; Day 7, 100 mg b.i.d.): 53.55 (44.68, 64.19) %
- AI, accumulation index ([6]; Day 7, 300 mg b.i.d.): 1.101 (1.012, 1.198)
- UPE, percentage of dose excreted unchanged in urine ([6]; Day 7, 300 mg b.i.d.): 48.35 (40.84, 57.24) %
- AI, accumulation index ([6]; Day 7, 1,000 mg b.i.d.): 1.001 (0.942, 1.064)
- UPE, percentage of dose excreted unchanged in urine ([6]; Day 7, 1,000 mg b.i.d.): 45.54 (41.54, 49.92) %
- increased exposure (Cmax and AUCτ) in female compared to male subjects ([6]; all dose groups combined, steady‐state): around 30%
- time to steady‐state concentrations ([6]; b.i.d. dosing): ≤ 2 days
- accumulation after multiple doses ([6]; b.i.d. for 7 days): did not accumulate
